High-throughput results deposited in PubChem by several laboratories.
Hsp70 activator: switches on Hsp70 transcription; HeLa Hsp70 promoter luciferase reporter, luminescence; scaled: vehicle 0, proteasome-inhibitor control 100%; activation, % at 10 µM; 0.04% of 200,000 active; AID 1203;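 active = activation above the mean across all tested compounds plus 3 SD, cutoff set per campaign, cut at about 5.5% in these data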;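 also: 100% = MG132 at 30 µM as the positive control and 0% = DMSO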
Mdm2 ligase inh: Mdm2 E3 ligase (human) inhibition | signal enhancement, % at 5 µM | cell-based MDM2 ubiquitination luciferase reporter, 2 h; 0 = plate control, 100 = twice control, blank-subtracted | AID 1230 | Q00987 | 0.11% of 210,000 active;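 active = signal enhancement of 30% or more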;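 also: luminescence tracks abundance of the self-degrading MDM2-luciferase fusion protein; higher signal means inhibition of MDM2 E3 ligase activity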
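Assay system: mammalian cells stably expressing self-ubiquitinating, self-degrading MDM2 E3–luciferase fusion. Quantity: 2000 cells in each well. Medium: DMEM culture medium. Compound dosing: single-point 5 µM. Timing: cell settling 4 h, compound treatment 2 h, both 37 °C. Technique: luciferase luminescence. Read-out basis: percent signal gain over controls, blank-subtracted. Benchmarks: plate controls and plate blanks.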
Pf gametocyte: kills late stage P. falciparum gametocytes | P. falciparum stage V gametocytes, ATP luminescence, 24 h | inhibition, % at 10.9 µM | 0.065% of 150,000 active | AID 743093;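 active = inhibition above the mean plus 3 SD of compounds within the control limits, set per campaign, cut at about 38% in these data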;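 also: 0% = DMSO wells and 100% = medium only without gametocytes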
Wee1 degr inh: human Wee1 degradation inhibition, primary screen. P30291. HeLa Luc-Wee1K328M stability, luciferase luminescence; 100% = proteasome inhibitor MG132 effect. reporter increase, % at 5 µM. 1.2% of 220,000 active;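 active = activation above the mean of all tested compounds plus 3 SD, set per screening run, cut at about 8.8% in these data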;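 also: cells exposed to compound for 20 h before luminescence read; 0% = DMSO alone and 100% = MG132 at 30 µM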
Target sequence (P30291 whole entry K328M): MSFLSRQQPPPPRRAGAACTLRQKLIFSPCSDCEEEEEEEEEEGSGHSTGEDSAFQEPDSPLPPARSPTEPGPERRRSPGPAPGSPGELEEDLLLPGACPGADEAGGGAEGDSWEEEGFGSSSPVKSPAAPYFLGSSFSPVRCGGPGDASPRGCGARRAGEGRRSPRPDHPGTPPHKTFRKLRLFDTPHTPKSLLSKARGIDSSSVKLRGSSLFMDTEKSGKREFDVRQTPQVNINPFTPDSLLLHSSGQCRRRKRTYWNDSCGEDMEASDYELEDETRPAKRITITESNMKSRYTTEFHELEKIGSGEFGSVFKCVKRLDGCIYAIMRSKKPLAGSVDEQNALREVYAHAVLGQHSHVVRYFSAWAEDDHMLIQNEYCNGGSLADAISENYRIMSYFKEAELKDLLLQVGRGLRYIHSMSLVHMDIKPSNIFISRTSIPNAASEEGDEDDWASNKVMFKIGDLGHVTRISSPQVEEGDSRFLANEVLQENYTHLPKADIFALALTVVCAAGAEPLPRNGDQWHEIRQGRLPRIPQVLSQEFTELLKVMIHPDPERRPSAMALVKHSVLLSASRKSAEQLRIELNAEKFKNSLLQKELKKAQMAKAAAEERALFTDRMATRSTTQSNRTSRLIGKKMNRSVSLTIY
Wee1 stab conf: confirmation of human Wee1 degradation inhibitors; 4% of 1,100 active; activation, % at 5 µM; shares compounds with Wee1 degr inh; HeLa Luc-Wee1K328M degradation, luminescence; vehicle 0%, proteasome-blocked wells 100%; in the data active = activation above about 8.9%
* = called active by the depositor; . = no result given. In the library only some 1.3% were active in any assay of this set; here they are far more common.

SMILES | Hsp70 activator | Mdm2 ligase inh | Pf gametocyte | Wee1 degr inh | Wee1 stab conf
O=C(O)c1c(N2CCCCC2)ccc([N+](=O)[O-])c1N1CCCCC1 | . | -12 | -5 | -3 | .
CCOc1cccc(N(C(=O)Cc2cccs2)C(C(=O)NC2CCCCC2)c2cccn2C)c1 (centres undefined) | 0 | 8 | . | 11* | 9.6*
C=CCNC(=S)NNc1nc(N2CCCC2)nc(N2CCCC2)n1 | . | . | 3 | . | .
O=C(O)c1cccc(N=C2NC(=O)C(CO)(CO)S2)c1 | . | . | 13 | . | .
CCCN(CCC)CC(O)CN1C(=O)N(CN2C(=O)N(CC(O)CN(CCC)CCC)C(=O)C2(C)C)C(C)(C)C1=O (centres undefined) | 0 | -1 | . | -2 | .
N#C/C(=C/c1ccc(F)cc1)c1nnc(NC(=O)c2ccccc2)s1 | . | . | -17 | 1 | .
O=C(/C=C/c1ccco1)NC(=S)Nc1cccc(-c2nc3ccccc3s2)c1 | 0 | . | 4 | 13* | 8
CC1CC(C)CN(C(=O)Nc2ccccc2F)C1 (centres undefined) | . | -7 | 16 | 19* | 1
CCOc1ccc(CC(=O)NNC(=S)NC)cc1 | . | -18 | -27 | 14* | -3
CNS(=O)(=O)c1cccc(C(=O)OCC(=O)Nc2ccc(Cl)cn2)c1 | . | . | 15 | 12* | 1
COc1cccc(C2Nc3cc(Cl)c(S(N)(=O)=O)cc3S(=O)(=O)N2)c1 (centres undefined) | 0 | -10 | . | 0 | .
Fc1cccc(CSc2nc3ncc(Cl)cc3[nH]2)c1 | . | -14 | -6 | 11* | -2
O=C(Nc1cccc(Cl)c1)Nc1nccs1 | 0 | -5 | -22 | -2 | .
CCOc1ccc(C(=S)N2CCN(C)CC2)cc1 | 0 | -10 | -9 | 0 | .
COc1ccc(CNCCC2(Cc3ccccc3)CC(C)N(C)CC2C)cc1OC (centres undefined) | 0 | 3 | . | 17* | 0
CC(C)c1ccc(-c2nnc(N)s2)cc1 | 0 | -3 | . | 12* | 3
Cc1ccc(/C=C/C(=O)Nc2ccccc2C(N)=O)cc1 | 0 | -34 | -34 | 3 | .
CCC(C)[C@H](NC(=O)N1CCN(c2cccc(C(F)(F)F)c2)CC1)C(=O)OC (some centres undefined) | 0 | -3 | . | 12* | 3
CCCn1cc(CN2CCN(Cc3ccc(C)o3)C(CCO)C2)c(C)n1 (centres undefined) | 0 | -2 | -4 | 1 | .
Cc1ccc(NC(=O)Cn2nnc(-c3ccccc3NC(=O)c3cccs3)n2)cc1 | 0 | -9 | 0 | 14* | 5
CCOC(=O)C(=CNc1ccc2c(c1)c1ccccc1n2CC)C(=O)OCC | . | 1 | 10 | 4 | .
COc1cc(/C=N/Nc2nc(=O)[nH]nc2C)ccc1O | . | -6 | -6 | 17* | -3
CCCc1[nH]nc2c1C1(CCN(C(=O)OCc3ccccc3)CC1)C(C#N)=C(N)O2 | 0 | -19 | . | 3 | .
O=S(=O)(NCc1ccccc1)c1ccc(NC(=S)NCc2ccco2)cc1 | . | . | -15 | . | .
S=c1[nH]nc(Nc2ccc(Cl)cc2)s1 | . | -6 | -10 | 15* | 0
SMILES | Hsp70 activator | Mdm2 ligase inh | Pf gametocyte | Wee1 degr inh | Wee1 stab conf
CN(C)c1nc(Cl)nc(N(C#N)CCOc2ccccc2)n1 | 0 | -9 | 13 | -2 | .
CCOCCCNC(=S)N1C2CCC1CC(NC(=O)NC13CC4CC(CC(C4)C1)C3)C2 (centres undefined) | 1 | -14 | . | 12* | 5
N#Cc1cnc(SCCc2ccccc2)nc1N | 0 | -19 | . | 28* | 2
CCOCCCNC(=O)c1ccc(C2SCC(=O)N2Cc2ccccc2)cc1 (centres undefined) | . | . | -4 | . | .
COc1cc(/C=N/N=C(/C(=O)c2ccccc2)c2ccccc2)cc(OC)c1O | 0 | . | -4 | 12* | 0
C[C@H](CO)N1C[C@H](C)[C@@H](CN(C)Cc2ccc(Cl)c(Cl)c2)Oc2ccc(NC(=O)Cn3cnnn3)cc2C1=O | . | . | 14 | . | .
CCN1CCN(c2nc(Nc3ccc(OC)cc3)nc(N)c2[N+](=O)[O-])CC1 | . | -11 | -15 | 12* | 1
COc1ccc(N(CC(=O)Nc2ccc(S(=O)(=O)N3CCCC3)cc2)S(C)(=O)=O)cc1OC | 0 | 3 | 5 | 1 | .
COc1cccc(/C=N/NC(=O)CCc2c(C)n[nH]c2C)c1O | . | 2 | -16 | -1 | .
CCOC(=O)c1c(-c2ccccc2)csc1NC(=O)CSc1nnc(C)s1 | 0 | -86 | . | 12* | -1
C=CCNC(=S)NNc1nc(Nc2ccccc2)nc(N2CCCCC2)n1 | 0 | 4 | 3 | 11* | 1
COc1ccc(-c2nnc(SCC(=O)N/N=C/c3ccccc3C(=O)O)n2-c2ccc(Cl)cc2)cc1 | . | -20 | 1 | 12* | 1
O=C(NCc1ccc(OC(F)(F)F)cc1)C12CN(Cc3ccccc3)CC1C(c1cccc([N+](=O)[O-])c1)=NO2 (centres undefined) | 0 | -6 | 11 | 26* | 3
COc1ccc(CNCCNC(=O)c2cccs2)c(OC)c1OC | 0 | -3 | 11 | 12* | -1
COc1ccc(/C=C/C(=O)NC(=S)Nc2ccc(C(=O)O)cc2)cc1 | 0 | -6 | -4 | 3 | .
COc1ccccc1C(=O)OCC(=O)c1cccc([N+](=O)[O-])c1 | 0 | -6 | . | 1 | .
O=C(CSc1nnc(CNC(=O)c2cccs2)o1)Nc1ccccc1 | 0 | 25 | . | 18* | -2
COc1ccc(-c2cn3cc(C)ccc3n2)cc1F | 0 | -70 | 5 | 1 | .
COCCOC(=O)c1c(C)oc2ccc(OCc3ccccc3)cc12 | 0 | 3 | -9 | 14* | 0
